Laboratory results published in ChEMBL document CHEMBL1123369, “Synthesis and structure-activity relationships of new arylfluoronaphthyridine antibacterial agents” (1986).
Values after ≈ are worked out from the molar mass of the structure shown.

Tests used:
Type in all cases: functional
Acinetobacter sp. = experiment: In vitro antibacterial activity against Acinetobacter species CMX669
In short: (§1)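 Twofold agar dilution in brain-heart infusion agar, test range 200 to 0.005 µg/mL, made from a 2000 µg/mL stock. Organisms grown overnight in BHI broth at 36 °C. About 10⁴ organisms inoculated per plate, then incubated 18 h at 36 °C. MIC taken as the lowest concentration giving no visible growth.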

Escherichia coli = experiment: In vitro antibacterial activity against Escherichia coli Juhl; in short: as §1
Klebsiella aerogenes = experiment: In vitro antibacterial activity against Enterobacter aerogenes ATCC 13048; in short: as §1
Klebsiella pneumoniae = experiment: In vitro antibacterial activity against Klebsiella pneumoniae 8045; in short: as §1
Pseudomonas aeruginosa [1] = experiment: compound was evaluated in vitro for the antibacterial activity against Pseudomonas aeruginosa 5007; in short: as §1
Pseudomonas aeruginosa [2] = experiment: In vitro antibacterial activity against Pseudomonas aeruginosa K799/WT; in short: as §1
Streptococcus pyogenes = experiment: In vitro antibacterial activity against Streptococcus pyogenes 930; in short: as §1
Staphylococcus aureus [3] = experiment: In vitro antibacterial activity against Staphylococcus aureus ATCC 6538P; in short: as §1
Enterococcus faecium = experiment: In vitro antibacterial activity against Streptococcus faecium ATCC 8043; in short: as §1
Staphylococcus aureus [4] = experiment: In vitro antibacterial activity against Staphylococcus aureus CMX 686B; in short: as §1
[5] = system: Staphylococcus epidermidis; experiment: In vitro antibacterial activity against Staphylococcus epidermidis 3519; in short: as §1
Pseudomonas aeruginosa [6] = experiment: In vitro antibacterial activity against Pseudomonas aeruginosa 5007; in short: as §1
Mus musculus [7] = experiment: In vivo dose(po) inhibiting systemic infections caused by Pseudomonas aeruginosa 5007 in mice.
In short: (§2)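 CF-1 female mice, about 20 g. Infected ip with 0.5 mL of an 18-h BHI culture diluted in 5% hog gastric mucin to 100× LD₅₀. LD₅₀ set by 10-fold dilutions (Reed–Muench, day 6). Compound given in water or dilute NaOH, sc or po, total dose split at 1 and 5 h post-infection. At least 3 dose levels, 10 mice each. Deaths followed 6 days. ED₅₀ from day-6 cumulative mortality by trimmed Logit, with 95% confidence limits.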

Mus musculus [8] = experiment: In vivo dose(po) inhibiting systemic infections caused by Staphylococcus aureus NCTC 10649 in mice.; in short: as §2
Mus musculus [9] = experiment: In vivo dose(sc) inhibiting systemic infections caused by Pseudomonas aeruginosa 5007 in mice.; in short: as §2
Mus musculus [10] = experiment: In vivo dose(sc) inhibiting systemic infections caused by Staphylococcus aureus NCTC 10649 in mice.; in short: as §2
Mus musculus [11] = experiment: In vivo antibacterial activity against systemic infection caused by Pseudomonas aeruginosa 5007 in mice.; in short: as §2
Mus musculus [12] = experiment: In vivo antibacterial activity against systemic infection caused by Staphylococcus aureus NCTC 10649 in mice.; in short: as §2
Mus musculus [13] = experiment: In vivo dose(po) inhibiting systemic infections caused by Escherichia coli Juhl in mice.; in short: as §2
Mus musculus [14] = experiment: In vivo antibacterial activity against systemic infection caused by Escherichia coli Juhl in mice.; in short: as §2
Mus musculus [15] = experiment: In vivo dose(sc) inhibiting systemic infections caused by Escherichia coli Juhl in mice.; in short: as §2

Row | Structure (SMILES) | MIC (Acinetobacter sp.) [µg/mL] | MIC (Escherichia coli) [µg/mL] | MIC (Klebsiella aerogenes) [µg/mL] | MIC (Klebsiella pneumoniae) [µg/mL] | MIC (Pseudomonas aeruginosa [2]) [µg/mL] | MIC (Streptococcus pyogenes) [µg/mL] | MIC (Staphylococcus aureus [3]) [µg/mL] | MIC (Enterococcus faecium) [µg/mL] | MIC (Staphylococcus aureus [4]) [µg/mL] | MIC [5] [µg/mL] | MIC (Pseudomonas aeruginosa [6]) [µg/mL] | ED50 (Mus musculus [7]) [mg/kg] | ED50 (Mus musculus [8]) [mg/kg] | ED50 (Mus musculus [9]) [mg/kg] | ED50 (Mus musculus [10]) [mg/kg] | MIC (Mus musculus [11]) [µg/mL] | MIC (Mus musculus [12]) [µg/mL] | other results
1 | CN1CCN(c2nc3c(cc2F)c(=O)c(C(=O)O)cn3-c2ccc(F)cc2)CC1 | 0.2 (≈ 0.5 µM) | 0.2 (≈ 0.5 µM) | 0.2 (≈ 0.5 µM) | 0.1 (≈ 0.25 µM) | 1.56 (≈ 3.9 µM) | 3.1 (≈ 7.74 µM) | 0.2 (≈ 0.5 µM) | 3.1 (≈ 7.74 µM) | 0.2 (≈ 0.5 µM) | 0.39 (≈ 0.974 µM) | – | – | – | – | – | – | – | MIC (Pseudomonas aeruginosa [1]): 1.56 µg/mL (≈ 3.9 µM)
2 | O=C(O)c1cn(-c2ccccc2)c2nc(N3CCNCC3)c(F)cc2c1=O | 1.56 (≈ 4.23 µM) | 0.2 (≈ 0.543 µM) | 0.39 (≈ 1.06 µM) | 0.1 (≈ 0.271 µM) | 1.56 (≈ 4.23 µM) | 6.2 (≈ 16.8 µM) | 1.56 (≈ 4.23 µM) | 50 (≈ 136 µM) | 1.56 (≈ 4.23 µM) | 1.56 (≈ 4.23 µM) | 1.56 (≈ 4.23 µM) | – | – | – | – | – | – | –
3 | O=C(O)c1cn(-c2ccc(F)cc2F)c2nc(N3CCNCC3)c(F)cc2c1=O | 0.39 (≈ 0.965 µM) | 0.05 (≈ 0.124 µM) | 0.2 (≈ 0.495 µM) | 0.05 (≈ 0.124 µM) | 0.39 (≈ 0.965 µM) | 0.78 (≈ 1.93 µM) | 0.2 (≈ 0.495 µM) | 0.78 (≈ 1.93 µM) | 0.2 (≈ 0.495 µM) | 0.39 (≈ 0.965 µM) | 0.39 (≈ 0.965 µM) | 7 | 2.4 | 4.6 | 0.6 | 0.39 (≈ 0.965 µM) | 0.12 (≈ 0.297 µM) | –
4 | O=C(O)c1cn(-c2ccc(F)cc2)c2nc(N3CCNCC3)c(F)cc2c1=O | 0.39 (≈ 1.01 µM) | 0.05 (≈ 0.129 µM) | 0.1 (≈ 0.259 µM) | 0.1 (≈ 0.259 µM) | 0.39 (≈ 1.01 µM) | 1.56 (≈ 4.04 µM) | 0.39 (≈ 1.01 µM) | 3.1 (≈ 8.02 µM) | 0.39 (≈ 1.01 µM) | 0.78 (≈ 2.02 µM) | – | 19.9 | 7.5 | 6.9 | 1.6 | 0.39 (≈ 1.01 µM) | 0.25 (≈ 0.647 µM) | ED50 (Mus musculus [13]): 2.8 mg/kg; MIC (Mus musculus [14]): 0.05 µg/mL (≈ 0.129 µM); MIC (Pseudomonas aeruginosa [1]): 0.39 µg/mL (≈ 1.01 µM); ED50 (Mus musculus [15]): 1 mg/kg
5 | CN1CCN(c2nc3c(cc2F)c(=O)c(C(=O)O)cn3-c2ccc(F)cc2F)CC1 | 0.39 (≈ 0.932 µM) | 0.39 (≈ 0.932 µM) | 0.39 (≈ 0.932 µM) | 0.39 (≈ 0.932 µM) | 3.1 (≈ 7.41 µM) | 1.56 (≈ 3.73 µM) | 0.2 (≈ 0.478 µM) | 1.56 (≈ 3.73 µM) | 0.2 (≈ 0.478 µM) | 0.39 (≈ 0.932 µM) | 3.1 (≈ 7.41 µM) | – | – | – | – | – | – | –
6 | NC1CCN(c2nc3c(cc2F)c(=O)c(C(=O)O)cn3-c2ccc(F)cc2)C1 (stereo not drawn) | 0.1 (≈ 0.259 µM) | 0.05 (≈ 0.129 µM) | 0.1 (≈ 0.259 µM) | 0.05 (≈ 0.129 µM) | 0.2 (≈ 0.518 µM) | 0.2 (≈ 0.518 µM) | 0.5 (≈ 1.29 µM) | 0.39 (≈ 1.01 µM) | 0.1 (≈ 0.259 µM) | 0.1 (≈ 0.259 µM) | 0.1 (≈ 0.259 µM) | 18.2 | 1.6 | 7.4 | 0.5 | 0.1 (≈ 0.259 µM) | 0.06 (≈ 0.155 µM) | –
7 | CC1CN(c2nc3c(cc2F)c(=O)c(C(=O)O)cn3-c2ccc(F)cc2)CCN1 (stereo not drawn) | 0.2 (≈ 0.5 µM) | 0.05 (≈ 0.125 µM) | 12.5 (≈ 31.2 µM) | 0.02 (≈ 0.05 µM) | 1.56 (≈ 3.9 µM) | 3.1 (≈ 7.74 µM) | 0.39 (≈ 0.974 µM) | 6.2 (≈ 15.5 µM) | 0.78 (≈ 1.95 µM) | 0.78 (≈ 1.95 µM) | 1.56 (≈ 3.9 µM) | – | – | – | – | – | – | –
